Series [1] concerns the target Adenosine kinase (Homo sapiens, UniProt P55263). The experiment in a line: Inhibition of human adenosine kinase. Conditions: read-out: IC50.
Series [2] has as its system HeLa S3. Briefly: Inhibition of DNA syntheses in human HeLaS3 cells assessed as [3H]thymidine incorporation at 10 uM after 40 mins by scintillation counter. The class given is functional, cell-based. The procedure, abridged: (§1)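 HeLaS-3 cells grown in DMEM with fetal calf serum, trypsinized, and resuspended at 10^6 cells/mL in serum-free DMEM at 37 C with 0, 10 or 50 μM compound plus 5 μCi [3H]thymidine (25 Ci/mmol) or [3H]uridine (22 Ci/mmol). Samples at 0-40 min were spotted on GF/C filters, washed in 5% TCA and ethanol, and acid-precipitable radioactivity counted. Mean of three determinations.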

Series [3] has as its system HeLa S3. Briefly: Inhibition of DNA syntheses in human HeLaS3 cells assessed as [3H]thymidine incorporation at 50 uM after 40 mins by scintillation counter. The format is functional, cell-based. In short, it runs like this: as §1
In general terms: Uptake of a labelled nucleoside into DNA is a usual measure of proliferation.

Series [4] concerns HeLa S3. The experiment in a line: Inhibition of RNA syntheses in human HeLaS3 cells assessed as inhibition of [3H]uridine incorporation after 40 mins by scintillation counter. The class given is functional, cell-based. In short, it runs like this: as §1
The nature of series [5]: Cellular permeability in human HeLaS3 cells assessed as level of [3H]AMP produced at 2.5 to 25 uM by scintillation counter. The class given is ADME, cell-based. To be noted: hela s3, 25 µM. In short, it runs like this:
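HeLaS-3 cells grown in DMEM with fetal calf serum at 37 C, trypsinized, then resuspended at 10^6 cells/mL in serum-free DMEM with compound and 3 μCi [3H]Ado (25 Ci/mmol) at 37 C. Samples taken at 0, 10, 20, 30 and 40 min were spotted on DE-81 filters and washed. [3H]AMP was measured by scintillation counting. Mean of three determinations.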

The test system of series [6] is K562. The experiment in a line: Growth inhibition of human K562 cells after 7 days by Burker cell counter. The format is functional. Conditions: K562, 168 h. In short, it runs like this: (§2)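 K562 cells in RPMI 1640 with 10% fetal calf serum, seeded at 5000 cells/mL and held 15 h at 37 C in 5% CO2. Serial compound dilutions were added and cells incubated 7 days. Aliquots were mixed with 0.5% trypan blue; unstained and blue cells were counted on a Bürker chamber. Triplicate points, each count averaged from four determinations.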

In series [7] the test system is K562. Briefly: Cytotoxicity against human K562 cells assessed as dead cells after 7 days by Burker cell counter. The class given is functional, cell-based. The procedure, abridged: as §2
The subject of series [8] is HeLa S3. Briefly: Cytostatic activity against human HeLaS3 cells at 40 uM after 24 to 48 hrs compound added for every 24 hrs. The format is functional, cell-based. In short, it runs like this: (§3)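 Cells (8 × 10^4) grown at 37 C in DMEM with 10% fetal calf serum, 5 mM L-glutamine and 50 μg/mL gentamycin, with or without 40 μM compound for 3 days. Medium and compound were replaced daily. Cultures were counted every day after trypsinization.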

For series [9], the species on record is Homo sapiens. The experiment in a line: Cytostatic activity against human Cen3tel cells at 40 uM after 24 to 48 hrs compound added for every 24 hrs. The format is functional, cell-based. In short, it runs like this: as §3
A short description of series [10]: Metabolic stability of the compound in human HeLaS3 cell crude extract assessed as compound degradation measured upto 20 hrs pretreated at 40 uM for 3 days. The format is ADME, cell-based. Conditions: hela s3, 20 h. In short, it runs like this: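 HeLaS-3 cells cultured 3 days with 40 μM compound added fresh every 24 h; crude extract prepared by hypotonic Hepes buffer lysis, dounce homogenization and 10000g spin. Compound (1 mM) was incubated in extract at 37 C for 0, 1, 5 and 20 h, then lyophilized and extracted twice with cold MeOH. Remaining compound was quantified by reverse-phase HPLC.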

Series [11] concerns HL-60. The experiment in a line: Cytotoxicity against human HL60 cells after 72 hrs. The class given is functional, cell-based. To be noted: HL-60, 72 h. In short, it runs like this:
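HL-60 cells (40 000/well) in RPMI-1640 with 10% FBS and penicillin/streptomycin, seeded for 24 h, then exposed to vehicle (0.1% DMSO) or a concentration range for 72 h. AlamarBlue (10% v/v) was added for 4.5 h at 37 C and fluorescence read at ex 544/em 590 nm. Viability is relative to vehicle control; IC50 from dose-response curves; three independent experiments.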

Series [12] has as its system HL-60. Briefly: Induction of apoptosis in human HL60 cells assessed as DNA content at 50 uM after 24 hrs by flow cytometry relative to vehicle-treated control. The format is functional. The procedure, abridged:
(§4)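 HL-60 cells treated with vehicle (0.1% DMSO) or 25-100 μM compound for 24, 48 or 72 h, harvested by centrifugation, PI-stained for 30 min at 37 C in the dark, and analysed by flow cytometry (10 000 gated events). Cells with under 2N DNA content were scored apoptotic. Three independent experiments.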

Series [13] has as its system HL-60. Briefly: Induction of apoptosis in human HL60 cells assessed as DNA content at 100 uM after 24 hrs by flow cytometry relative to vehicle-treated. The format is functional. In short, it runs like this: as §4
A general note: A flow cytometer gives signals particle by particle.

In series [14] the test system is HL-60. The experiment in a line: Induction of apoptosis in human HL60 cells assessed as DNA content at 100 uM after 48 hrs by flow cytometry relative to vehicle-treated. The class given is functional. In short, it runs like this: as §4
Series [15] has as its target T1, Adenosine deaminase (Bos taurus) (UniProt P56658).
T1 sequence (whole entry): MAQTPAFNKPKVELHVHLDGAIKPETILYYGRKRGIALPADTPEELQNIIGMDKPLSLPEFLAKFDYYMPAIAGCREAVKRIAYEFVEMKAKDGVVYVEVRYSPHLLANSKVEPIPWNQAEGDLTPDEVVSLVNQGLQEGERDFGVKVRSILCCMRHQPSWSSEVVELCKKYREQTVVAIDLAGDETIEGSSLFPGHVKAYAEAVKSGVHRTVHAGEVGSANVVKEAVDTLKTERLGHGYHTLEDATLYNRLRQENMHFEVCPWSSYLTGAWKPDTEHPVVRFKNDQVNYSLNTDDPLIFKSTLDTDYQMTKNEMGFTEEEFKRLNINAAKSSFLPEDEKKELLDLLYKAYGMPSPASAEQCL
Briefly: Inhibition of bovine ADA at 100 uM by spectrophotometric analysis. The procedure, abridged: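 Adenosine deaminase assayed at 30 C with 50 μM Ado, 50 mM potassium phosphate pH 7.2 and 0.3 nM enzyme. Deamination was followed as A262 change over 2 min. Compound tested at 100 μM, with DMSO at most 4% final and a substrate-free blank. Percent inhibition from two determinations in triplicate.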

For series [16], the system named is NIH3T3. The experiment in a line: Cytotoxicity against mouse 3T3 cells by phenyltetrazolium bromide assay. The class given is functional, cell-based. In short, it runs like this: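 Murine 3T3 fibroblasts; proliferation measured by MTT assay, with IC50 reported. Each value is the mean of three determinations; Student's t test, p < 0.05.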
In series [17] the test system is HeLa S3 (Homo sapiens). Briefly: Growth inhibition of human HeLaS-3 cells pretreated for 2 days measured after 24 hrs of compound wash out by Burker cell counter.
In series [18] the test system is HeLa S3 (Homo sapiens). The experiment in a line: Growth inhibition of human HeLaS-3 cells pretreated for 2 days measured after 2 days of compound wash out by Burker cell counter.

The source made the active and inactive calls. No cut-off for these calls is given here.

Adenosine kinase, sequence (P55263 whole entry): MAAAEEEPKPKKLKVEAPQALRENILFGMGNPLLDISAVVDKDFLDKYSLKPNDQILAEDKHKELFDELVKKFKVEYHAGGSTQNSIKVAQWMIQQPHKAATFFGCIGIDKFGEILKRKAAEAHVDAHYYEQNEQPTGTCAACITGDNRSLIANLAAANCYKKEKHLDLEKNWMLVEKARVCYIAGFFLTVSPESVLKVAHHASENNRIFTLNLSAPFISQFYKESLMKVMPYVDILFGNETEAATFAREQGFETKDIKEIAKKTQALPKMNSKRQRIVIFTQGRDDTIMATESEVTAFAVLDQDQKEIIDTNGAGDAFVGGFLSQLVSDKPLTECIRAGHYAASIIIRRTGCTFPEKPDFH

For the compound `CCC1(c2ccc(CSc3ccccc3)cc2)Oc2ccccc2-n2cccc2C1=O` (racemic), the IC50 came out at 1.2 µM in series [1], 50 µM in series [4], 34.2 µM in series [11] and 118 µM in series [16]. In addition, the outcome in series [2], in [3], in [8] and in series [9] was inactive. Moreover, the Drug uptake result in series [5] was “Active”. This compound also displayed a GI50 in [6] of 1 µM. Also, the Activity entry in series [7] is “Not toxic”; in series [12], 44%; in series [13], 70%; in series [14], 90%. Further, the Stability result in series [10] is “Stable”. The inhibition in series [15] was found to be 15%. Moreover, in series [17], the “growth inhibition (GI)” value is “Active”. Also, in [18], the “growth inhibition (GI)” value was “inactive”.

The IC50 is the concentration that gives 50% inhibition. As usually defined, the GI50 is the concentration at which growth is held to half of that of the control. High values mean lower sensitivity of the cells, low ones greater sensitivity of the cells. Usually inhibition stands for how much of the control response was suppressed. Low readings indicate a weak effect, high ones a strong effect.
